PGC1a Ac signal: raises PGC1a acetylation signal in U2OS cells; 0.21% of 350,000 active; activation, % at 15.6 µM; AID 651723; U2OS PGC1a acetylation AlphaScreen, overnight;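 active = every replicate reaching activation of at least 50%, whatever the mean replicate activation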;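 note: hits raise the AlphaScreen acetylation signal above neutral controls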
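System: Flag-PGC1a/GCN5 U2OS cells | Quantity: 7000 cells/well | Times: Overnight compound treatment, 37 °C | Measured by: AlphaScreen proximity luminescence, anti-acetyl-lysine antibody | Dosing: One concentration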
Active calls of the source: *. Not all results are given here.

SMILES | PGC1a Ac signal
C[C@H]1CCCCO[C@H](CN(C)Cc2ccc3c(c2)OCO3)[C@@H](C)CN([C@@H](C)CO)C(=O)c2cc(NC(=O)Nc3ccc(C(F)(F)F)cc3)ccc2O1 | -78.7
COc1cc(NS(=O)(=O)c2ccc(N)cc2)nc(OC)n1 | -56.8
Cc1ccc(CNn2cnnc2SCC(=O)NC(C)(C)C)cc1 | -42.4
Cc1ccc(Cn2ncc(Cl)c(Cl)c2=O)cc1 | 111.8*
Cc1c(Nc2cc(Cl)c3nonc3c2[N+](=O)[O-])c(=O)n(-c2ccccc2)n1C | -40.4
Cc1noc(C)c1S(=O)(=O)N(C)C[C@H]1Oc2ccc(NC(=O)Nc3ccccc3)cc2CC(=O)N([C@H](C)CO)C[C@H]1C | -55.7
COc1cc(CN2C[C@@H]3N[C@H](C2)C3c2ccc(-c3ccccc3C)cc2)cc(OC)c1 (some centres not stated) | -104.6
CNC[C@H]1OCCCC[C@@H](C)Oc2ccc(NS(=O)(=O)c3ccccc3)cc2C(=O)N([C@H](C)CO)C[C@@H]1C | -48.7
C[C@@H]1CN([C@@H](C)CO)C(=O)c2c(c3ccccc3n2C)-c2ccccc2CO[C@@H]1CN(C)C(=O)[C@H](C)c1ccccc1 | 115.2*
CC1CCN(S(=O)(=O)c2ccc(Oc3ccc([N+](=O)[O-])cc3)cc2)CC1 | -53.9
CC1CCCCC1NC(=O)C1CCN(S(=O)(=O)N2CCOCC2)CC1 (configuration not stated) | -42.9
CCCC(=O)Nc1ccc(C(=O)N/N=C/c2cccnc2)cc1 | 68.7*
c1csc(CNc2ncnc3ccc(-c4ccoc4)cc23)c1 | -50.4
COc1ccc(C)cc1NS(=O)(=O)c1ccc(NC(=O)CN(c2cc([N+](=O)[O-])ccc2C)S(C)(=O)=O)cc1 | 474.1*
COc1ccc(NC(=O)/C(Cl)=C(/Cl)S(=O)(=O)Cc2ccccc2)cn1 | -64.4
CC(C)CCC1=NN(C(=O)c2ccco2)C(O)(C(F)(F)F)C1 (configuration not stated) | -44.1
O=c1c2cccnc2n(-c2ccccc2)n1Cc1ccc(Cl)cc1 | -101.0
Cc1ccc(S(=O)(=O)N(C)C[C@H]2Oc3ccc(NC(=O)CCC(F)(F)F)cc3C(=O)N([C@H](C)CO)C[C@@H]2C)cc1 | -48.4
CO[C@H]1CN(C)C(=O)c2ccc(NS(=O)(=O)c3ccccc3)cc2OC[C@@H](C)N(C(=O)NC(C)C)C[C@@H]1C | -51.7
O=C(COC(=O)c1ccc([N+](=O)[O-])s1)Nc1ccc(F)cc1 | 106.3*
COc1ccc2cc3c(N)nn(C(=O)c4ccccc4Cl)c3nc2c1 | -41.7
CC(=O)N(c1ccccc1)c1nnc(-c2cnc(C)cn2)s1 | -58.0
COc1ccc(C(=O)N/C(=C/c2cccs2)C(=O)NC(C)(C)C)cc1OC | -67.2
Nc1nn(-c2ccccc2)nc1C(=O)OCc1ccccc1 | -72.5
COc1cc(Cl)c(S(=O)(=O)N2CC(C)OC(C)C2)cc1Cl (configuration not stated) | 88.6*
SMILES | PGC1a Ac signal
CCN(C(=O)COC(=O)/C=C/c1cccc(Cl)c1)c1c(N)n(Cc2ccccc2)c(=O)[nH]c1=O | -42.2
C[C@@H]1CN([C@@H](C)CO)C(=O)c2ccccc2-c2ccccc2CO[C@@H]1CN(C)C(=O)Nc1cccc(Cl)c1Cl | -41.4
Cc1cccc(S(=O)(=O)N(C)C[C@@H]2OCc3cn(nn3)CCCC(=O)N([C@@H](C)CO)C[C@H]2C)c1 | -59.3
C[C@@H]1CN([C@H](C)CO)C(=O)c2cc(NC(=O)Cc3ccccc3)ccc2O[C@@H]1CN(C)Cc1ccncc1 | -49.4
C[C@@H]1CN([C@H](C)CO)S(=O)(=O)c2ccc(C#CC3CCCC3)cc2O[C@H]1CN(C)C | 51.8*
S=c1sc2c(Cl)ncnc2n1-c1ccccc1 | -64.0
CC(C)(C)c1ccc(OCCSc2nc3ccccc3n2CC(=O)O)cc1 | -41.3
Cc1cccc(COc2ccc(/C=C3/C(=O)N(C)C(=S)N3C)cc2)c1 | -70.6
COc1ccccc1/C=C1\SC(=O)N(CCC(=O)NCCCn2ccnc2)C1=O | 214.0*
Cc1nc(SCC(=O)OCc2ccccc2)c(C#N)c(-c2ccccc2)c1C(=O)Nc1ccccc1 | 56.9*
NC(=O)c1ccccc1NC(=O)/C=C/C(=O)O | 62.3*
COc1ccc(S(=O)(=O)N(C)C[C@@H]2Oc3cc(C#CC4CC4)ccc3S(=O)(=O)N([C@@H](C)CO)C[C@@H]2C)cc1 | 136.3*
O=S(=O)(Nc1cccc(CCc2ccccn2)c1)c1ccc2ccccc2c1 | -44.3
COc1ccc(CCCNC(=O)C2(C)Cc3c(-c4ccc5c(c4)OCO5)ccnc3O2)cc1 (configuration not stated) | 53.8*
CCn1c(Cl)c(C=O)s/c1=N\S(=O)(=O)c1ccccc1 | -78.1
CC(C)(C)c1ccc(C(=O)Nc2ccc(C(=O)NCc3cccnc3)cc2)cc1 | 101.5*
CC(C)CC#Cc1ccc2c(c1)O[C@H](CN(C)Cc1ccccc1)[C@H](C)CN([C@@H](C)CO)S2(=O)=O | -48.0
Cc1nc(C(C)N(C)Cc2nc(-c3ccc4c(c3)OCO4)no2)c(C)s1 (configuration not stated) | -97.1
CCCN(C)C[C@@H]1Oc2cc(C#C[C@H](C)O)ccc2S(=O)(=O)N([C@H](C)CO)C[C@@H]1C | -50.2
O=C(COc1ccc(Br)cc1)NCCNC(=O)c1cccnc1 | -44.9
Cn1c(SCc2ccon2)nc2ccccc2c1=O | -48.8
C[C@H](CO)N1C[C@H](C)[C@@H](CN(C)Cc2ccc(C(F)(F)F)cc2)Oc2ccc(NS(=O)(=O)c3ccc(F)cc3)cc2C1=O | -103.3
COc1ccc(NC(=O)CN(C)C(=O)c2cnc(Cl)c(Cl)c2)cc1 | -43.7
Fc1cccc(-c2ccc([C@@H]3[C@@H]4CN(Cc5nccs5)C[C@H]3N4)cc2)c1 | 75.2*
O=[N+]([O-])c1cc(-c2ncccn2)c([N+](=O)[O-])s1 | -60.7
SMILES | PGC1a Ac signal
N#Cc1cc(Oc2cccc3cccnc23)c(-n2nnc3ccccc32)cc1C#N | 138.7*
C[C@@H]1CN([C@@H](C)CO)S(=O)(=O)c2ccc(C3=CCCCC3)cc2O[C@H]1CN(C)C | -48.3
CC(NC1c2ccccc2-c2ccccc21)c1ccccc1 (configuration not stated) | -40.1
CCN1/C(=C/C(C)=C/c2sc3ccccc3[n+]2CC)Sc2ccccc21 | 97.6*
COc1cccc(N2CCN(c3ncnc4c3[nH]c3ccc(F)cc34)CC2C)c1 (configuration not stated) | -76.9
O=C(NC1CCCCCCC1O)c1ccccc1 (configuration not stated) | -57.1
CCn1c(=N)n(CC(=O)c2ccc(OC)c(OC)c2)c2ccccc21 | -46.4
CCOC(=O)N1CCN(C(=O)C(NS(=O)(=O)c2cccc3nsnc23)c2ccccc2)CC1 (configuration not stated) | 59.0*
CO[C@@H]1CN(C)C(=O)c2cc(NC(=O)c3ccc4c(c3)OCO4)ccc2OC[C@@H](C)N(CC2CC2)C[C@H]1C | -104.6
CCCCn1c(=O)[nH]c(=O)c2c1nc(-c1ccc(OCCC)c(OCC)c1)n2C | -52.5
O=C(CNc1cccc([N+](=O)[O-])c1)N/N=C/c1ccc([N+](=O)[O-])o1 | 91.5*
Cc1cccc(-c2ccc(C3[C@@H]4CN(Cc5cccc(F)c5)C[C@H]3N4)cc2)c1 (some centres not stated) | 59.4*
CC1(C)CC(=O)C2=C(C1)Nc1ccccc1N1C(=O)c3ccccc3C21 (configuration not stated) | 57.9*
CC1CCCN(Cc2c(O)ccc3c(=O)c(-c4nc5ccccc5s4)c(N)oc23)C1 (configuration not stated) | 62.3*
